A short description of data set [1]: Growth inhibition of mouse RAW264.7 cells at 50 ug/ml after 48 hrs by MTT assay relative to control. Format: cell-based. As to conditions: read-out: GI. The method, boiled down: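 RAW 264.7 mouse macrophages exposed to compound at 50 µg/ml for 48 h. Viability read as MTT conversion to formazan.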
On the technique in general: Tetrazolium assays rely on reduction of a dye to a coloured formazan, in cell work by metabolically active cells.

Data set [2] relates to Mycobacterium tuberculosis. In words: Antibacterial activity against replicative stage Mycobacterium tuberculosis H37Rv after 7 days by MABA. Format: functional. As to conditions: 168 h. The method, boiled down: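 MABA run in duplicate. H37Rv from fresh LJ medium grown in 7H9/OADC at 37 °C to McFarland no.1, then diluted 1:25 as inoculum. Compounds tested in serial dilutions. After 7 days, alamar blue/Tween 80 (1:1) added and plates re-incubated overnight.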
A general note: The colour change of resazurin is a common sign of viable cells or microbes.

Data set [3] has as its target T1, L-lysine-epsilon aminotransferase (Mycobacterium tuberculosis, UniProt P9WQ77).
T1 sequence (P9WQ77 whole entry): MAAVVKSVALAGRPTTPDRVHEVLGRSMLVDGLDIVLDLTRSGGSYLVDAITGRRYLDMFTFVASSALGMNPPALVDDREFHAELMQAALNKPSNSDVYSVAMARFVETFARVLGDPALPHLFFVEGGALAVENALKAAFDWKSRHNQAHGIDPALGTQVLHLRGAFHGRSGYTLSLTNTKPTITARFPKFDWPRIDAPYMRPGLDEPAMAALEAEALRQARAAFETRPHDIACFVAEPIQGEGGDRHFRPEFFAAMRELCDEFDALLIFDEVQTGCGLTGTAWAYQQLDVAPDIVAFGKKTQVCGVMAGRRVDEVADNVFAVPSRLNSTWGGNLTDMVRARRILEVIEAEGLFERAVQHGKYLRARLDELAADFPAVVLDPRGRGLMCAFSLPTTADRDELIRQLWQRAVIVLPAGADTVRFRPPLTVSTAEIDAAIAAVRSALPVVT
The data set is described as follows: Inhibition of Mycobacterium tuberculosis LAT using L-lysine as substrate by spectroscopic method. The method, boiled down:
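Purified recombinant MTB LAT incubated 1 h at 37 °C in 200 mM phosphate pH 7.2 with 1.5 mM L-lysine, 1.5 mM α-ketoglutarate and 15 µM pyridoxal 5-phosphate, with compounds at several concentrations. Stopped with 10% TCA in ethanol. Products read as o-aminobenzaldehyde adduct at 465 nm and at 280 nm.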

Data set [4] relates to Mycobacterium tuberculosis. In words: Antibacterial activity against Mycobacterium tuberculosis H37Rv nutrient starvation model assessed as log reduction in bacterial colonies at 10 ug/ml measured after 7 days by MPN assay. Format: functional. The gist of the method:
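H37Rv grown in 7H9/OADC to OD 0.8–1.0, washed twice, then held in PBS in sealed bottles at 37 °C for 6 weeks. Starved aliquots exposed to compound at 10 µg/ml for 7 days. Persisters enumerated by MPN assay.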

For data set [5], the system named is Mycobacterium tuberculosis. In words: Antibiofilm activity against Mycobacterium tuberculosis assessed as log reduction in bacterial count at 10 ug/ml measured after 7 days by MPN assay. Format: functional. The method, boiled down: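 MTB inoculated 1:100 in Sauton's medium, sealed and grown 5 weeks at 37 °C to form a mature biofilm. Compound added to the medium (n=4) for 7 days. Tween-80 0.1% added, cells washed in PBS/10% glycerol/0.05% Tween-80 and homogenised. Persisters compared with solvent control by MPN assay.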

Data set [6] relates to Mycobacterium marinum. The data set is described as follows: Antibacterial activity against Mycobacterium marinum ATCC BAA-535 infected in Zebra fish assessed as log reduction in bacterial counts at 5 mg/kg, po administered for 7 days by MPN assay. Format: functional. The method, boiled down: (§1)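 Adult zebrafish (n=6 per group) infected intraperitoneally with M. marinum ATCC BAA-535 grown at 30 °C in 7H9 broth (about 0.75 million bacteria). From day 7 after infection, drug given orally by micropipette for 7 days. Fish then homogenised, tissue taken up in 7H9 broth, and bacterial counts read by MPN assay.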

Data set [7] relates to Mycobacterium tuberculosis. The data set is described as follows: Antibacterial activity against Mycobacterium tuberculosis H37Rv infected in 3D culture of human PBMC assessed as colony forming units treated for 4 days measured after 3 days. Format: functional. The gist of the method: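 PBMCs at 5x10^5 cells/well in collagen–fibronectin ECM (pH 7.0), infected with H37Rv at MOI 0.1, grown in RPMI with 20% human serum at 37 °C/CO2. Granulomas treated 4 days, then with or without Rif for 3 more days. Collagenase release, Triton X-100 lysis, 7H10 plating, cfu counted after 4 weeks.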

Data set [8] has as its system Mycobacterium tuberculosis. The data set is described as follows: Antibacterial activity against non-replicative stage Mycobacterium tuberculosis H37Rv. Format: functional, organism-based.
The subject of data set [9] is Mycobacterium marinum. The data set is described as follows: Antibacterial activity against Mycobacterium marinum ATCC BAA-535 infected in Zebra fish assessed as log reduction in bacterial counts at 10 mg/kg, po administered for 7 days by MPN assay. Format: functional. The method, boiled down: as §1

In brackets after ≈: the same amount, converted by molar mass. Activity calls are given as the source filed them.

Usually MIC stands for the smallest concentration in the dilution series that meets the test's criterion for growth inhibition. High values mean a less susceptible organism, low ones a more susceptible organism. In general, IC50 refers to the midpoint of a concentration-inhibition curve. Higher therefore signals lower potency. `N#C/C(=C\c1ccc(-c2cccc(C(=O)O)c2)o1)c1nc2ccccc2s1`: the inhibition at 48 h, 50 ug/ml in data set [1] was 3.12%. Further, the minimum inhibitory concentration (MIC) in data set [2] is greater than 67.2 µM. For the same molecule, in data set [3], it took 3.74 µM to reach half-maximal inhibition (IC50).
`N#C/C(=C\c1ccc(-c2cc(C(=O)O)cc(C(=O)O)c2)o1)c1nc2ccccc2s1`: the inhibition at 48 h, 50 ug/ml in data set [1] came to 14.4%. In data set [2], the minimum inhibitory concentration (MIC) came out at 60.1 µM (≈ 25 µg/mL). Further, the “log(activity)” value in data set [4] turned out to be 2.8. The molecule also returned an IC50 in data set [3] of 1.15 µM.
For the molecule `N#C/C(=C\c1ccc(O)cc1O)c1nc2ccccc2s1`, in [1], the inhibition at 48 h, 50 ug/ml is 45.7%. Moreover, inhibition of growth in data set [2] (MIC) required 10.6 µM (≈ 3.12 µg/mL). For the same molecule, the IC50 in [3] came to 23.2 µM.
On the same counts, the results for `COc1cc(/C=C(\C#N)c2nc3ccccc3s2)cc(OC)c1OC` are 12.6%, greater than 71 µM and 64.9 µM.
On the same counts, the results for `COc1ccc(/C=C(\C#N)c2nc3ccccc3s2)cc1OC` are 32.5%, greater than 77.6 µM and 61.4 µM.
On the same counts, the results for `N#C/C(=C\c1ccc([N+](=O)[O-])s1)c1nc2ccccc2s1` are 60.3%, greater than 79.9 µM and 54.8 µM.
In the case of `N#C/C(=C\c1ccc2c(c1)OCO2)c1nc2ccccc2s1`, in data set [1], the inhibition at 48 h, 50 ug/ml was determined as 45.7%. In data set [2], this molecule came in with an MIC of 81.7 µM (≈ 25 µg/mL). Besides, in data set [3], the 50% inhibitory concentration (IC50) worked out at 66 µM.
As to `NNC(=O)c1ccncc1` [ISONIAZID], the “log(activity)” value in data set [5] amounted to 1.9; with Mycobacterium marinum [6], 2.8; in [4], 1.2. In addition, in data set [1], the inhibition at 48 h, 50 ug/ml stood at 93.2%. The molecule further returned an MIC in data set [2] of 0.4 µM (≈ 0.0549 µg/mL).
As to `CO[C@H]1/C=C/O[C@@]2(C)Oc3c(C)c(O)c4c(O)c(c(/C=N/N5CCN(C)CC5)c(O)c4c3C2=O)NC(=O)/C(C)=C\C=C\[C@H](C)[C@H](O)[C@@H](C)[C@@H](O)[C@@H](C)[C@H](OC(C)=O)[C@@H]1C` [RIFAMPIN], the “log(activity)” value in [5] was 2; in [4], 1.3. In addition, in data set [7], the Activity stood at 3.3 ×10⁵ CFU. In addition, the inhibition at 48 h, 50 ug/ml in data set [1] was 23.5%. Moreover, the MIC in data set [2] stood at 0.5 µM (≈ 0.411 µg/mL).
With `N#C/C(=C\c1ccc(OCc2ccccc2)cc1)c1nc2ccccc2s1`, the inhibition at 48 h, 50 ug/ml in data set [1] is 22.8%. In data set [2], this molecule displayed a minimum inhibitory concentration (MIC) of 68 µM (≈ 25 µg/mL). This molecule also had an IC50 in data set [3] of 47.9 µM.
Take `N#C/C(=C\c1ccc(-c2cccc(C(=O)O)c2)s1)c1nc2ccccc2s1`: the “log(activity)” value in data set [5] came out at 2.1; in data set [4], 2.9. Besides, the inhibition at 48 h, 50 ug/ml in data set [1] was 18.9%. Also, it took 64.4 µM (≈ 25 µg/mL) to inhibit growth in data set [2] (MIC). Also, the half-inhibitory concentration (IC50) in [3] was determined as 5.73 µM.
Take `N#C/C(=C\c1ccc[nH]1)c1nc2ccccc2s1`: the inhibition at 48 h, 50 ug/ml in data set [1] turned out to be 56.4%. The molecule further returned a minimum inhibitory concentration (MIC) in data set [2] greater than 99.6 µM. In addition, in data set [3], the IC50 worked out at 17 µM.
The like results for `N#C/C(=C\c1ccccc1OCC(=O)O)c1nc2ccccc2s1` were, in that order, 52.3%, 2.32 µM (≈ 0.78 µg/mL) and 53.8 µM.
The like results for `N#C/C(=C\c1c[nH]c2ccccc12)c1nc2ccccc2s1` were, in that order, 45.7%, greater than 83.1 µM and 37.9 µM.
On the same counts, the results for `N#C/C(=C\c1ccc(-c2ccc(C(=O)O)cc2)o1)c1nc2ccccc2s1` are 15.2%, greater than 67.2 µM and 14.1 µM.
`N#C/C(=C\c1ccco1)c1nc2ccccc2s1`: the inhibition at 48 h, 50 ug/ml in data set [1] stood at 47.3%. The molecule also gave an MIC in [2] of 49.6 µM (≈ 12.5 µg/mL). The molecule also showed an IC50 in [3] of 16.2 µM.
On the same counts, the results for `N#C/C(=C\c1ccc(O)cc1)c1nc2ccccc2s1` are 2.26%, greater than 89.9 µM and 10.4 µM.
With `N#C/C(=C\c1ccc(-c2ccc(C(=O)O)cc2)s1)c1nc2ccccc2s1`, the result in data set [8] was Active. For the same molecule, the inhibition at 48 h, 50 ug/ml in data set [1] amounted to 5.64%. In data set [2], 2.01 µM (≈ 0.781 µg/mL) was the least that counted as inhibitory (MIC). Further, half-maximal inhibition in [3] (IC50) required 6.72 µM.
On to `N#C/C(=C\c1ccc(F)cc1)c1nc2ccccc2s1`, for which the inhibition at 48 h, 50 ug/ml in data set [1] came out at 10.6%. The MIC in data set [2] was determined as 89.3 µM (≈ 25 µg/mL). In data set [3], this molecule yielded a half-inhibitory concentration (IC50) of 4.11 µM.
`COc1cc(/C=C(\C#N)c2nc3ccccc3s2)ccc1O`: the inhibition at 48 h, 50 ug/ml in data set [1] came out at 34.8%. This molecule displayed an MIC in [2] of 20.3 µM (≈ 6.26 µg/mL). This molecule came in with a concentration for half-maximal inhibition (IC50) in data set [3] of 7.83 µM.
Regarding `N#C/C(=C\c1ccc(OCC(=O)O)cc1)c1nc2ccccc2s1`, the outcome in data set [8] was Active. Further, in data set [1], the inhibition at 48 h, 50 ug/ml was found to be 12.7%. This molecule registered an MIC in data set [2] of 4.64 µM (≈ 1.56 µg/mL). Further, the “log(activity)” value in data set [4] stood at 2.8. Besides, the concentration for half-maximal inhibition (IC50) in data set [3] was determined as 3.08 µM.
On to `COc1c(N2C[C@@H]3CCCN[C@@H]3C2)c(F)cc2c(=O)c(C(=O)O)cn(C3CC3)c12` [MOXIFLOXACIN], for which the “log(activity)” value in data set [5] stood at 1.8; in the data set on Mycobacterium marinum [9], 2.7; in data set [4], 2.2.
As to `N#C/C(=C\c1cccs1)c1nc2ccccc2s1`, in data set [1], the inhibition at 48 h, 50 ug/ml was 17.3%. In data set [2], this molecule registered an MIC greater than 93.3 µM. Besides, 92.6 µM corresponded to half-maximal inhibition in data set [3] (IC50).
`N#C/C(=C\c1ccc([N+](=O)[O-])o1)c1nc2ccccc2s1`: in [1], the inhibition at 48 h, 50 ug/ml came to 19.6%. The molecule also returned a minimal inhibitory concentration (MIC) in [2] greater than 84.2 µM. Besides, the “log(activity)” value in [4] is on record as 2.8. The same molecule had an IC50 in data set [3] of 19.6 µM.

Values taken from ChEMBL document CHEMBL4177555, “Mycobacterium tuberculosis lysine-ɛ-aminotransferase a potential target in dormancy: Benzothiazole based inhibitors” (Bioorg Med Chem, 2017).
